ChEMBL document CHEMBL2021903, “3-Deoxy-3,4-dehydro analogs of XM462. Preparation and activity on sphingolipid metabolism and cell fate” (Bioorg Med Chem, 2012)
The source made the active and inactive calls. The rule behind the calls is not given here.

How the values were obtained:
HCT-116 = assay: Cytotoxicity against human HCT116 cells after 24 hrs by MTT assay; type: functional; conditions: HCT-116, 24 h, read-out: LD50 (the source's name)
How it was run: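 Cells seeded at 10⁵ cells/mL; after 24 h medium replaced with fresh medium with or without test compounds across a concentration range. Viable cells counted by MTT after 24 h of treatment. LD₅₀ (µM) obtained by regression analysis of dose–response curves from two experiments with triplicates. HCT116 kept in low-glucose DMEM with 10% FBS at 37 °C, 5% CO2; cells used at about 80% confluence.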

A549 [1] = assay: Cytotoxicity against human A549 cells after 24 hrs by MTT assay; type: functional; conditions: A549, 24 h, read-out: LD50 (the source's name)
A549 [2] = assay: Inhibition of SM synthase in human A549 cells using CerC6NBD as substrate preincubated for 24 hrs prior substrate addition measured after 3 hrs by HPLC-FD analysis; type: cell-based
A549 [3] = assay: Effect on sphingolipidome in human A549 cells assessed as increase in dihydroceramide per 10^6 cells at 10 uM after 24 hrs by UPLC-TOF analysis relative to control (reference value: 6.5 +/- 0.42 pmol/10^6 cells); type: functional
How it was run: (§1)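 Cells incubated with compound at 10 µM, 24 h (A549) or 14 h (HCT116); lipids then extracted and profiled. Long-chain bases and phosphates were read by LC-MS/MS (positive electrospray, selected reaction monitoring, C17-dihydrosphingosine and C17-dihydrosphingosine-1-phosphate transitions monitored). Amounts expressed as pmol per 10⁶ cells. Mean ± SD of triplicates; unpaired two-tailed t-test versus control.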

[4] = target: T1, Lysosomal acid glucosylceramidase (Homo sapiens) (UniProt P04062); assay: Inhibition of human glucocerebrosidase using 4-methylumbelliferyl beta-D-glucoside as substrate at 100 uM preincubated prior substrate addition measured after 45 mins by spectrophotometry
T1 sequence (whole entry): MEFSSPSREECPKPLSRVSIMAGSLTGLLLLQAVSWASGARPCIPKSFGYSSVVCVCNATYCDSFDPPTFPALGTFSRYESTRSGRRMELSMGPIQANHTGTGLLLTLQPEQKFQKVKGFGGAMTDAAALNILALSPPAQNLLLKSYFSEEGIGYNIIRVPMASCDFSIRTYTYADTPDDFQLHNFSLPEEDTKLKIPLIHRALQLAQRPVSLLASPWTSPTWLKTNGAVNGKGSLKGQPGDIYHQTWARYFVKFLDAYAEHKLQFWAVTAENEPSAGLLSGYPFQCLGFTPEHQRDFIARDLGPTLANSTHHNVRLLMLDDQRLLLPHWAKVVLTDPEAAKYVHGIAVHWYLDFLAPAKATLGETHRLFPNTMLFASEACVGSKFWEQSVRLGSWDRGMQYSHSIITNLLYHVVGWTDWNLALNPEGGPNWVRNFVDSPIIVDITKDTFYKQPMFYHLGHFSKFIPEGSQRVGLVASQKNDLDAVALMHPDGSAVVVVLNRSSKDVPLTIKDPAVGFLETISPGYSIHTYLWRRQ

[5] = target: Neutral ceramidase (Homo sapiens) (UniProt Q9NR71); assay: Inhibition of nCDase in Moh.pAS cells using CerC12NBD as substrate after 1 hr by HPLC-FD analysis; type: cell-based
Neutral ceramidase (Homo sapiens), sequence (Q9NR71 whole entry): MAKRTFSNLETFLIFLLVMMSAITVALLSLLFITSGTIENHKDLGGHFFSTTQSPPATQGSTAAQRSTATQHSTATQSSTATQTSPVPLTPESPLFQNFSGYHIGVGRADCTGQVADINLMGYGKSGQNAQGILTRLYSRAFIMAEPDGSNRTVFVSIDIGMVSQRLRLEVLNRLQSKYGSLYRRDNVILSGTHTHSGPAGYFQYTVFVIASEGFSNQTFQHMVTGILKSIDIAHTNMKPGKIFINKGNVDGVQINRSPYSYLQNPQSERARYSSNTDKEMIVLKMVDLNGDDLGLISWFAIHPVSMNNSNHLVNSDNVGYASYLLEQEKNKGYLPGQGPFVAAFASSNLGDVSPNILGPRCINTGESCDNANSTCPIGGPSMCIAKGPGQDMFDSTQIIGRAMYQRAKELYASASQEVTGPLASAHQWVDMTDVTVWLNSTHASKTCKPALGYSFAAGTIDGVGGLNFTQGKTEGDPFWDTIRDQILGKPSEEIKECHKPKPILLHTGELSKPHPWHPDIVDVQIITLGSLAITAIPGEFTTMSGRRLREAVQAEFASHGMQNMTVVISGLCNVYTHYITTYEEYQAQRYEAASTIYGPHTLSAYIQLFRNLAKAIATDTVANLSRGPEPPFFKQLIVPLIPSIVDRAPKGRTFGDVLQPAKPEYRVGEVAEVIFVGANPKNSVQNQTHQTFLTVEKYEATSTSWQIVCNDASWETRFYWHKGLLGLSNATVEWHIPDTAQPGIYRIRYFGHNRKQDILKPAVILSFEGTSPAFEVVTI
How it was run: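 Moh. pAS cells transfected to overexpress neutral ceramidase. Lysates (sonicated in 1 mM Tris–HCl, 0.1 mM EDTA, pH 7.5) incubated 1 h, 37 °C, with 5 µM CerC12NBD in 25 mM Tris–HCl pH 7.5, 1% sodium cholate, ±50 µM compound. Intact cells treated 4 h with 50 µM compound before lysis and assay. Read-out HPLC-fluorescence.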

[6] = target: T2, Ceramide glucosyltransferase (Homo sapiens) (UniProt Q16739); assay: Inhibition of GlcCer synthase in human A549 cells using CerC6NBD as substrate preincubated for 24 hrs prior substrate addition measured after 3 hrs by HPLC-FD analysis; type: cell-based
T2 sequence (whole entry): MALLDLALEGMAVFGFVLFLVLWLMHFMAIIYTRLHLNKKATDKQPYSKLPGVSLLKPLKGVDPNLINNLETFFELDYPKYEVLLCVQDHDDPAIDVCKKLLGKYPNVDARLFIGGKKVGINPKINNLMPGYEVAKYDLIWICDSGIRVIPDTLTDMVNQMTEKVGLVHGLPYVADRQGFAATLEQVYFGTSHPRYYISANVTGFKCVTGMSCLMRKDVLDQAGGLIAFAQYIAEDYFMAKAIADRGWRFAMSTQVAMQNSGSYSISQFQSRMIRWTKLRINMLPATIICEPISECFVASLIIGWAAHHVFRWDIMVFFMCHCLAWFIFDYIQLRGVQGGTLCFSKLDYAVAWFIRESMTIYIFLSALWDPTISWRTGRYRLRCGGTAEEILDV

A549 [7] = assay: Effect on sphingolipidome in human A549 cells assessed as increase in total ceramides at 10 uM after 24 hrs by UPLC-TOF analysis; type: functional, cell-based; how it was run: as §1
[8] = target: T3, Sphingomyelin phosphodiesterase (Homo sapiens) (UniProt P17405); assay: Inhibition of human aSMase using 6-hexadecanoylamino-4-methylumbelliferylphosphorylcholine as substrate at 100 uM preincubated for 30 mins prior substrate addition measured after 2 hrs by spectrophotometry
T3 sequence (whole entry): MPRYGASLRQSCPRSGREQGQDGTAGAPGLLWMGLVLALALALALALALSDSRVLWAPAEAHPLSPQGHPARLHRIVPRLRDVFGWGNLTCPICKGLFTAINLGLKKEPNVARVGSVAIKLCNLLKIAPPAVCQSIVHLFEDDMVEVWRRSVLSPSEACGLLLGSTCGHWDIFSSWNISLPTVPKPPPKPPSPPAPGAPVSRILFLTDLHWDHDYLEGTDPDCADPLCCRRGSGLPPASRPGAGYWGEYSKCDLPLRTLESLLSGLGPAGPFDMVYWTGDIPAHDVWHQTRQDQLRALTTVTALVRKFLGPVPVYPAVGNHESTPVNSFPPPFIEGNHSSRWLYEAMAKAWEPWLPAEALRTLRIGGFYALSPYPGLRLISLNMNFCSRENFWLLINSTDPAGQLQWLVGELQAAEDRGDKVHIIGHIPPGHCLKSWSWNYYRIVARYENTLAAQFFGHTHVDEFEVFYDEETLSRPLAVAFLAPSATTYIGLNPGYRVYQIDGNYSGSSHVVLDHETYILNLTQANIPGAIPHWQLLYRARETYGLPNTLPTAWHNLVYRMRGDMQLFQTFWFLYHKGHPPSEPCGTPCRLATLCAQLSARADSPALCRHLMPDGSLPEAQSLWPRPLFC

Row | SMILES | CC50 (HCT-116) [µM] | CC50 (A549 [1]) [µM] | inhibition (A549 [2]) | Activity (A549 [3]) | inhibition [4] | inhibition [5] | inhibition [6] | Activity (A549 [7]) | inhibition [8]
1 | CCCCCCCCCCCCCS/C=C/[C@H](CO)NC(=O)c1ccc(C(C)(C)C)cc1 | 81 | 76 | inactive | inactive | inactive | inactive | inactive | inactive | inactive
2 | CCCCCCCCCCCCCS/C=C/[C@H](CO)NC(=O)C(C)(C)C | 30 | 24 | inactive | 12.4 pmol | inactive | inactive | inactive | inactive | inactive
3 | CCCCCCCCCCCCCS/C=C/[C@H](CO)NC(=O)CCCCCCC | 28 | 19 | inactive | 22.9 pmol | inactive | inactive | inactive | inactive | inactive
